Measured values: ChEMBL document CHEMBL3608250, “Fragment-Based Discovery of Potent and Selective DDR1/2 Inhibitors” (ACS Med Chem Lett, 2015)
Positions count from the first letter of the chain named. Each block holds one compound with its values, some of them ahead of it. Active and inactive are the calls of the source. The rule behind the calls is not given here.

How the values were obtained:
[1] = target: Proto-oncogene tyrosine-protein kinase Src (Homo sapiens) (UniProt P12931); assay: Inhibition of c-Src (unknown origin) using biotinylated HER2 peptide as substrate at 100 uM by time resolved fluorescence method
Sequence of Proto-oncogene tyrosine-protein kinase Src (Homo sapiens) (P12931 2-536 limits assumed): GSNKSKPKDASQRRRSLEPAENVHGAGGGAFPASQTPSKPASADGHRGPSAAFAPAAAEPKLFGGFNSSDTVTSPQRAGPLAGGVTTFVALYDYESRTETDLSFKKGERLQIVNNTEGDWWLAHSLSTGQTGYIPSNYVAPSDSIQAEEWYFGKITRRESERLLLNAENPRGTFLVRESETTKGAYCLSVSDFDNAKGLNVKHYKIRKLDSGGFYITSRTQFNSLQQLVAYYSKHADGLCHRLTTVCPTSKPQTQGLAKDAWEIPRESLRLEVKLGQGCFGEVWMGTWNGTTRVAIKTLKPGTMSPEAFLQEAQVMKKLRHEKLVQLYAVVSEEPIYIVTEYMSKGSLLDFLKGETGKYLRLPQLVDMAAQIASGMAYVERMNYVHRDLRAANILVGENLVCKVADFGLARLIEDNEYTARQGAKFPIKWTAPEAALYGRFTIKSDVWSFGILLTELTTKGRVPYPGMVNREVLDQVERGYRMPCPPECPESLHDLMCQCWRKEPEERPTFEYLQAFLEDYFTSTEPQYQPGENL

[2] = target: T1, Discoidin domain-containing receptor 2 (Homo sapiens, UniProt Q16832); assay: Inhibition of DDR2 (unknown origin) after 1 hr by time resolved fluorescence method
T1 sequence (Q16832 whole entry): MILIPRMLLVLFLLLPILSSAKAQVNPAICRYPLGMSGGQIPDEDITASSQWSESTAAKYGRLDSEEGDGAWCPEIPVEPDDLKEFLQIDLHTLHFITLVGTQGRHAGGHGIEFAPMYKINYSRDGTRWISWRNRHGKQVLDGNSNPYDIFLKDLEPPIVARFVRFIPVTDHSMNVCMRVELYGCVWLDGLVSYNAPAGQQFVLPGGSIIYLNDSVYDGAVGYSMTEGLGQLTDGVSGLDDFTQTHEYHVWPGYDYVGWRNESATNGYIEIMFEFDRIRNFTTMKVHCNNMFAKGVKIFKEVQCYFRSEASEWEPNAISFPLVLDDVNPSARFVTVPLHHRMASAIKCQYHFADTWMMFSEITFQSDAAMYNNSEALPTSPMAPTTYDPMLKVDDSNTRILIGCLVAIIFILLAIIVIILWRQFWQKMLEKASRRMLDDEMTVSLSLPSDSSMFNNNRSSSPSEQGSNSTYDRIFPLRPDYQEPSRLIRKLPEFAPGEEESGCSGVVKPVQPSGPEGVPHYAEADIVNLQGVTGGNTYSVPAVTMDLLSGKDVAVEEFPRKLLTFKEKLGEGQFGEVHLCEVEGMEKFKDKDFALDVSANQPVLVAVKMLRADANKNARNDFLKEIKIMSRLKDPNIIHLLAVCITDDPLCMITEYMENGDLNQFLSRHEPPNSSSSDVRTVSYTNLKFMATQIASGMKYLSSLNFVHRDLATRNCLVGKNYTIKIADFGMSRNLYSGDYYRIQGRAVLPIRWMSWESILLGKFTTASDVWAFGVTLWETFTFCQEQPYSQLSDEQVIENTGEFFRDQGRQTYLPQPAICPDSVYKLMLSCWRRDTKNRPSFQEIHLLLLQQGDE

[3] = target: T2, Mast/stem cell growth factor receptor Kit (Homo sapiens, UniProt P10721); assay: Inhibition of c-Kit (unknown origin) using biotinylated HER2 peptide as substrate by time resolved fluorescence method
T2 sequence (P10721 whole entry, the tested form may be a part): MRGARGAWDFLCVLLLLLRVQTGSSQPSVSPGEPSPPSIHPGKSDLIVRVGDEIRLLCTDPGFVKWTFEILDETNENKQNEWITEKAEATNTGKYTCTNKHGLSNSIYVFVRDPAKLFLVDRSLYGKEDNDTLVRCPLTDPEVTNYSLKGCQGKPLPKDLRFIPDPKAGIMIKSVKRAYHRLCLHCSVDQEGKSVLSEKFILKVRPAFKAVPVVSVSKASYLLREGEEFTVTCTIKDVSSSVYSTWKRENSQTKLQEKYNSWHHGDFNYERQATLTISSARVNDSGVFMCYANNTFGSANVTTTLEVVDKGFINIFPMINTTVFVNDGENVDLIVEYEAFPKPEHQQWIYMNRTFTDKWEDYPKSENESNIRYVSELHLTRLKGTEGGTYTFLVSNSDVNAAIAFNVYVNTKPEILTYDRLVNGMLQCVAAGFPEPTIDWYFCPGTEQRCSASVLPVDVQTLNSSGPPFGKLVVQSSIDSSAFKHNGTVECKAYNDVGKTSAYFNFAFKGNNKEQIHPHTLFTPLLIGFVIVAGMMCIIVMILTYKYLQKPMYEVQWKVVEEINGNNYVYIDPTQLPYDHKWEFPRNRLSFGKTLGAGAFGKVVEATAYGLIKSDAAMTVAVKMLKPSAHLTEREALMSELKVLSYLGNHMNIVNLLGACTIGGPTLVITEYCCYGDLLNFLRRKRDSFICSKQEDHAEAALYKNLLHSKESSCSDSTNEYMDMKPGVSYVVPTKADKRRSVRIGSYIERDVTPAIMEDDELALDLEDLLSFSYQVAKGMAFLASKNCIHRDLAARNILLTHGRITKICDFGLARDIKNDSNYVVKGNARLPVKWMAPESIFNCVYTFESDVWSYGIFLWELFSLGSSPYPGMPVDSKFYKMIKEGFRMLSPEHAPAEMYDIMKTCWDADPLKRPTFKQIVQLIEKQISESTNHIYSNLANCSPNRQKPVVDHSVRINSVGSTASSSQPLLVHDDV

[4] = target: T3, Epithelial discoidin domain-containing receptor 1 (Homo sapiens, UniProt Q08345); assay: Inhibition of DDR1 (unknown origin) after 1 hr by time resolved fluorescence method
T3 sequence (Q08345 whole entry, the tested form may be a part): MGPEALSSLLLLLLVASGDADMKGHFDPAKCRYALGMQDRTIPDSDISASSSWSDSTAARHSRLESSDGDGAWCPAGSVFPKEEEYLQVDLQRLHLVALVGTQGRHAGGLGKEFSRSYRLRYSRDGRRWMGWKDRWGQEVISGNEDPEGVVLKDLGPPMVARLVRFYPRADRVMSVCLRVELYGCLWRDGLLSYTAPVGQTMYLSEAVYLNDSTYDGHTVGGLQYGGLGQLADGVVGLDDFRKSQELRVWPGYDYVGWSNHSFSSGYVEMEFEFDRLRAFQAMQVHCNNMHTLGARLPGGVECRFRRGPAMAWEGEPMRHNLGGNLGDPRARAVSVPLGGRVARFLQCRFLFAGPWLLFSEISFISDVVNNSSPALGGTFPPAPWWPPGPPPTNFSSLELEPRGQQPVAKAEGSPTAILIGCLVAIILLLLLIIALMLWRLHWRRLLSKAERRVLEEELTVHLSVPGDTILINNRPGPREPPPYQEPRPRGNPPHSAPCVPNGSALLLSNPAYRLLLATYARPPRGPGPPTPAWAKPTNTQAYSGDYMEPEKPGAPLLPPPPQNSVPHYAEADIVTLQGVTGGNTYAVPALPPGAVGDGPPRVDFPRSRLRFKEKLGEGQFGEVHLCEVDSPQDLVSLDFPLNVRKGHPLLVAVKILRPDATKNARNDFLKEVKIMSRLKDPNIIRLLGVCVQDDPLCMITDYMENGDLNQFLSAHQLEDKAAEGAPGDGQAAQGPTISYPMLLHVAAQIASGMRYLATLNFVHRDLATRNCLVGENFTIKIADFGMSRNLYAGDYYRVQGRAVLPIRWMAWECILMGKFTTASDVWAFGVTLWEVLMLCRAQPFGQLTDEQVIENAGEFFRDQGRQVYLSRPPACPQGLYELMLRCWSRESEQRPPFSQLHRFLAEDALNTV

[5] = target: T4, Discoidin domain-containing receptor 2 (Homo sapiens) (UniProt Q16832); assay: Inhibition of collagen I-induced DDR2 (unknown origin) phosphorylation expressed in HEK293 cells at 0.1 to 1 uM after 16 hrs by Western blotting; assay type: cell-based
T4 sequence (whole entry): T1 sequence (Q16832 whole entry)
Outline: (§1)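 HEK293 cells stably transfected with either wild-type DDR2 or the I638F mutant, giving DDR2 overexpression. Cells were left unstimulated or stimulated with collagen I and treated with compound. DDR2 tyrosine phosphorylation (pY) was read out by immunoblot.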

[6] = tested on: T5, Discoidin domain-containing receptor 2 (Homo sapiens), Q16832 [I638F]; assay: Inhibition of collagen I-induced DDR2 I638F mutant (unknown origin) phosphorylation expressed in HEK293 cells at 0.1 to 1 uM after 16 hrs by Western blotting; assay type: cell-based; outline: as §1
T5 sequence (whole entry): T1 sequence (Q16832 whole entry) with I638F

[7] = target: Proto-oncogene tyrosine-protein kinase Src (Homo sapiens) (UniProt P12931); assay: Inhibition of c-Src (unknown origin) using biotinylated HER2 peptide as substrate at 10 uM by time resolved fluorescence method
[8] = target: T3, Epithelial discoidin domain-containing receptor 1; assay: Inhibition of DDR1 (unknown origin) at 0.0015 uM after 1 hr by time resolved fluorescence method
[9] = target: T2, Mast/stem cell growth factor receptor Kit; assay: Inhibition of c-Kit (unknown origin) using biotinylated HER2 peptide as substrate at 10 uM by time resolved fluorescence method
[10] = Clearance in Balb/C mouse at 1 mg/kg, iv and 5 mg/kg, po; assay type: ADME, organism-based; conditions: in vivo
[11] = Volume of distribution at steady state in Balb/C mouse at 1 mg/kg, iv and 5 mg/kg, po; assay type: ADME, organism-based; conditions: in vivo, read-out: Vdss
[12] = target: T2, Mast/stem cell growth factor receptor Kit; assay: Inhibition of c-Kit (unknown origin) using biotinylated HER2 peptide as substrate at 3 uM by time resolved fluorescence method
[13] = Oral bioavailability in Balb/C mouse at 5 mg/kg; assay type: ADME, organism-based; conditions: in vivo
[14] = Half life in Balb/C mouse at 1 mg/kg, iv and 5 mg/kg, po; assay type: ADME, organism-based; conditions: in vivo
[15] = target: T4, Discoidin domain-containing receptor 2 (Homo sapiens); assay: Inhibition of DDR2 (unknown origin) at 100 uM after 1 hr by time resolved fluorescence method
[16] = target: T3, Epithelial discoidin domain-containing receptor 1; assay: Inhibition of DDR1 (unknown origin) at 0.005 uM after 1 hr by time resolved fluorescence method
[17] = Antiproliferative activity against human HCC366 cells expressing DDR2 mutant after 72 hrs by alamar blue assay; assay type: functional, cell-based; conditions: HCC366, 72 h
[18] = Antiproliferative activity against human NCI-H2286 cells expressing DDR2 mutant after 72 hrs by alamar blue assay; assay type: functional, cell-based; conditions: NCI-H2286, 72 h
[19] = target: T1, Discoidin domain-containing receptor 2; assay: Inhibition of collagen I-induced DDR2 (unknown origin) phosphorylation expressed in HEK293 cells after 16 hrs by mesoscale discovery assay; assay type: cell-based
Outline: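 HEK293 cells stably transfected to overexpress DDR2 (wild type or I638F mutant lines were generated), then stimulated with collagen I. Tyrosine-phosphorylated DDR2 was measured by MesoScale Discovery immunoassay and an EC50 was derived from the concentration–response.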

[20] = target: Proto-oncogene tyrosine-protein kinase Src (Homo sapiens) (UniProt P12931); assay: Inhibition of c-Src (unknown origin) using biotinylated HER2 peptide as substrate at 3 uM by time resolved fluorescence method
[21] = target: T2, Mast/stem cell growth factor receptor Kit; conditions: 0.003 uM

SMILES: Cc1ccc([C@H](C)NC(=O)Nc2cccc(F)c2)cc1NC(=O)c1cnc2ccccn12
- inhibition [7]: 22%
- IC50 [2]: 4.5 nM
- IC50 [3]: 140 nM
- inhibition [8]: 54%

SMILES: Cc1ccc([C@H](C)NC(=O)c2cccc(C(F)(F)F)c2)cc1NC(=O)c1cnc2ccccn12
- inhibition [7]: 48%
- clearance [10]: 2.99 mL/min/kg
- IC50 [2]: 5.8 nM
- Vd [11]: 0.31 L/kg
- inhibition [12]: 49%
- bioavailability [13]: 55%
- half-life [14]: 1.4 h
- inhibition [8]: 44%

SMILES: O=C(NCc1cccnc1)Nc1ccccc1Cl
- inhibition [15]: 32%
- IC50 [4]: > 100000 nM

SMILES: Cc1ccc([C@H](C)NC(=O)Nc2ccccc2)cc1NC(=O)c1cnc2ccccn12
- inhibition [7]: 4%
- IC50 [2]: 8.1 nM
- IC50 [3]: 310 nM
- IC50 [4]: 6 nM

SMILES: Cc1cn(-c2cc(NC(=O)c3ccc(C)c(Nc4nccc(-c5cccnc5)n4)c3)cc(C(F)(F)F)c2)cn1 [NILOTINIB]
- inhibition [5]: Active
- IC50 [18]: 1800 nM
- inhibition [6]: Active

Further lines, with some results ahead:

- inhibition [1]: 63%
- IC50 [2]: 280 nM
- IC50 [3]: 180 nM
- IC50 [4]: 150 nM
SMILES: O=C(NCc1cccc(NC(=O)c2cnc3ccccn23)c1)Nc1ccccc1

- inhibition [5]: Active
- inhibition [6]: Active
SMILES: CN1CCN(CCOc2cc(OC3CCOCC3)c3c(Nc4c(Cl)ccc5c4OCO5)ncnc3c2)CC1

- inhibition [9]: 47%
- IC50 [2]: 1300 nM
- IC50 [4]: 1500 nM
SMILES: Cc1ccc([C@@H](C)NC(=O)Nc2ccccc2)cc1NC(=O)c1cnc2ccccn12

- inhibition [7]: 52%
- clearance [10]: 16.6 mL/min/kg
- IC50 [2]: 6.1 nM
- IC50 [3]: 160 nM
- Vd [11]: 1.9 L/kg
- inhibition [16]: 59%
- bioavailability [13]: 97%
- half-life [14]: 1.8 h
SMILES: Cc1ccc([C@H](C)Nc2nc3cc(F)ccc3o2)cc1NC(=O)c1cnc2ccccn12

- inhibition [5]: Active
- EC50 [19]: 8.7 nM
- inhibition [20]: 40%
- clearance [10]: 7.65 mL/min/kg
- IC50 [2]: 3.3 nM
- inhibition [6]: Active
- IC50 [3]: 19 nM
- Vd [11]: 0.42 L/kg
- bioavailability [13]: 62%
- half-life [14]: 0.83 h
- inhibition [8]: 54%
SMILES: Cc1ccc(CNC(=O)Nc2cccc(F)c2)cc1NC(=O)c1cnc2ccccn12
- IC50 [17]: > 10000 nM
- IC50 [18]: > 10000 nM

- inhibition [21]: 90%
- inhibition [8]: 40%
SMILES: Cc1nc(Nc2ncc(C(=O)Nc3c(C)cccc3Cl)s2)cc(N2CCN(CCO)CC2)n1 [DASATINIB]
- IC50 [17]: 29 nM
- IC50 [18]: 32 nM

- inhibition [7]: 54%
- IC50 [2]: 8.2 nM
- IC50 [3]: 9.8 nM
SMILES: Cc1ccc(CNC(=O)Nc2ccccc2)cc1NC(=O)c1cnc2ccccn12
